Reference: ChEMBL document CHEMBL1155568, “Biological characterization of fusapyrone and deoxyfusapyrone, two bioactive secondary metabolites of Fusarium semitectum” (J Nat Prod, 2000)
Active and inactive are the calls of the source. No cut-off for these calls is given here.

Tests used:
Solanum lycopersicum [1] = assay: Phytotoxicity in tomato leaf assessed as chlorosis in the leaf at 10^-4 M by tomato cutting assay; type: organism-based; conditions: in vivo, 100 µM
How it was run: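 Young greenhouse tomato plants were cut, and the stems were immersed in toxin solutions (MeOH stock diluted with water; 10^-3 to 10^-6 M). They were held 24 h at 22 °C under a 12-h photoperiod, then moved to distilled water for 48 h more, and symptoms were scored visually.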

Cryptococcus neoformans [2] = assay: Antifungal activity against Cryptococcus neoformans 14 after 48 hrs by broth micromethod assay; type: functional
How it was run: (§1)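 Broth microdilution in YNB with 0.5% glucose, phosphate buffer pH 7, using ten 2-fold dilutions (50-0.097 µg/mL). Inoculum from 24-48 h Sabouraud agar cultures, final 5 × 10^2 cells for C. albicans and C. kefyr, 5 × 10^3 cells/conidia for C. glabrata, Cryptococcus neoformans and Aspergillus. Incubated at 35 °C up to 72 h, read every 24 h. MIC is the complete absence of growth versus medium controls.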

Starmera dryadoides = assay: Antifungal activity against Pichia dryadoides ITEM 1663 at 15 ug/disk by paper disk method; type: functional; conditions: Liangdongia dryadoides; read-out: IZ
How it was run: (§2)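 Agar overlay disk diffusion on plant-derived filamentous fungi and yeasts: 0.7% water-agar seeded with 10^4 conidia/mL or a yeast cell suspension, poured over PDA. 6-mm cellulose disks were loaded from methanolic solutions and air-dried, with nystatin as comparator. Plates ran 24-72 h at 25 °C; inhibition halo was measured over three disks. Agar beneath disks was subcultured on PDA to separate fungicidal from fungistatic, scored in four classes; run twice, averaged.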

Ascochyta rabiei = assay: Antifungal activity against Ascochyta rabiei ITEM 1067 at 15 ug/disk by paper disk method; type: functional; conditions: read-out: IZ
How it was run: (§3)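 Agar diffusion: a 0.7% water-agar overlay carrying 10^4 conidia/mL (or yeast cells) is poured on PDA. 6-mm cellulose disks loaded with methanolic compound at 5 or 15 µg/disk are air-dried and applied, with nystatin as comparator. Plates incubated 24-72 h at 25 °C; inhibition halo diameter read from three disks. Agar under each disk is subcultured on PDA to score fungicidal/fungistatic effect. Experiment run twice and averaged.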

[3] = system: Fusarium oxysporum f. sp. lycopersici; assay: Antifungal activity against Fusarium oxysporum f. sp. lycopersici ITEM 1462 at 15 ug/disk by paper disk method; type: functional; conditions: read-out: IZ; how it was run: as §3
Aspergillus flavus [4] = assay: Antifungal activity against Aspergillus flavus 3 after 48 hrs by broth micromethod assay; type: functional; how it was run: as §1
Alternaria alternata [5] = assay: Antifungal activity against Alternaria alternata ITEM 511 at 15 ug/disk by paper disk method; type: functional; conditions: read-out: IZ; how it was run: as §3
[6] = system: Cladosporium cladosporioides; assay: Antifungal activity against Cladosporium cladosporioides ITEM 2079 at 15 ug/disk by paper disk method; type: functional; conditions: read-out: IZ; how it was run: as §3
Alternaria alternata [7] = assay: Antifungal activity against Alternaria alternata ITEM 468 at 15 ug/disk by paper disk method; type: functional; conditions: read-out: IZ; how it was run: as §3
Alternaria alternata [8] = assay: Antifungal activity against Alternaria alternata ITEM 526 at 15 ug/disk by paper disk method; type: functional; conditions: read-out: IZ; how it was run: as §3
Penicillium verrucosum = assay: Antifungal activity against Penicillium verrucosum ITEM 439 at 15 ug/disk by paper disk method; type: functional; conditions: read-out: IZ; how it was run: as §2
Alternaria alternata [9] = assay: Antifungal activity against Alternaria alternata ITEM 750 at 15 ug/disk by paper disk method; type: functional; conditions: read-out: IZ; how it was run: as §3
Fusarium oxysporum = assay: Antifungal activity against Fusarium oxysporum ITEM 1462 at 15 ug/disk by paper disk method; type: functional; conditions: read-out: IZ; how it was run: as §3
Aspergillus flavus [10] = assay: Antifungal activity against Aspergillus flavus 3 after 72 hrs by broth micromethod assay; type: functional; how it was run: as §1
Kluyveromyces lactis = assay: Antifungal activity against Kluyveromyces lactis ITEM 1656 at 15 ug/disk by paper disk method; type: functional; conditions: read-out: IZ; how it was run: as §2
Wickerhamomyces anomalus = assay: Antifungal activity against Pichia anomala ITEM 1661 at 15 ug/disk by paper disk method; type: functional; conditions: Hansenula anomala; read-out: IZ; how it was run: as §2
Kluyveromyces marxianus [11] = assay: Antifungal activity against Kluyveromyces fragilis ITEM 1657 at 15 ug/disk by paper disk method; type: functional; conditions: read-out: IZ; how it was run: as §2
Aspergillus fumigatus [12] = assay: Antifungal activity against Aspergillus fumigatus 1 after 24 hrs by broth micromethod assay; type: functional; how it was run: as §1
Kluyveromyces marxianus [13] = assay: Antifungal activity against Candida kefyr Y0601 after 24 hrs by broth micromethod assay; type: functional; how it was run: as §1
Saccharomyces cerevisiae = assay: Antifungal activity against Saccharomyces cerevisiae ITEM 1633 at 15 ug/disk by paper disk method; type: functional; conditions: read-out: IZ; how it was run: as §2
[14] = system: Penicillium brevicompactum; assay: Antifungal activity against Penicillium brevicompactum ITEM 449 at 15 ug/disk by paper disk method; type: functional; conditions: read-out: IZ; how it was run: as §2
Aspergillus niger = assay: Antifungal activity against Aspergillus niger 2 after 24 hrs by broth micromethod assay; type: functional; how it was run: as §1
Rhodotorula mucilaginosa = assay: Antifungal activity against Rhodotorula pilimanae at 15 ug/disk by […]; type: functional; conditions: read-out: IZ
Fusarium verticillioides = assay: Antifungal activity against Fusarium moniliforme ITEM 1497 at 15 ug/disk by paper disk method; type: functional; conditions: read-out: IZ; how it was run: as §3
Cicer arietinum = assay: Phytotoxicity in chickpea leaf assessed as necrosis in the leaf at 10^-3 M by leaf puncture assay; type: organism-based; conditions: in vivo, 1000 µM
How it was run: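 Tomato and chickpea leaves were punctured and treated with toxin dissolved in MeOH and diluted with water (final 4% MeOH), tested from 10^-2 to 10^-7 M. Chlorosis and necrosis were recorded visually as spot symptoms.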

Aspergillus fumigatus [15] = assay: Antifungal activity against Aspergillus fumigatus 1 after 48 hrs by broth micromethod assay; type: functional; how it was run: as §1
Botrytis cinerea = assay: Antifungal activity against Botrytis cinerea ITEM 966 at 15 ug/disk by paper disk method; type: functional; conditions: read-out: IZ; how it was run: as §3
Cryptococcus neoformans [16] = assay: Antifungal activity against Cryptococcus neoformans 13 after 24 hrs by broth micromethod assay; type: functional; how it was run: as §1
Fusarium graminearum = assay: Antifungal activity against Fusarium graminearum ITEM 2 at 15 ug/disk by paper disk method; type: functional; conditions: read-out: IZ
How it was run: (§4)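 Agar overlay diffusion: 0.7% water-agar with 10^4 conidia/mL of test fungus poured over PDA; 6-mm cellulose disks impregnated with methanolic compound solution, air-dried. Incubated 25 °C for 24-72 h by fungus; growth-inhibition halo diameter from three replicate disks. Agar under disks then subcultured on PDA to score fungicidal/fungistatic classes. Repeated twice, averaged.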

Solanum lycopersicum [17] = assay: Stimulation of root elongation in tomato at 10^-5 M; type: functional, organism-based
How it was run: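 Tomato seeds were surface-sterilized in 4% NaClO for 10 min and pregerminated 3 days in the dark. They were then placed 10 per dish on filter paper wetted with 2 mL of compound in 1% MeOH (10^-4 or 10^-5 M) and held 4 days at 25 °C under a 12-h photoperiod. Shoot and rootlet lengths were measured against control; done in triplicate, repeated once.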

Aspergillus parasiticus = assay: Antifungal activity against Aspergillus parasiticus ITEM 11 at 15 ug/disk by paper disk method; type: functional; conditions: read-out: IZ; how it was run: as §3
Cryptococcus neoformans [18] = assay: Antifungal activity against Cryptococcus neoformans 13 after 72 hrs by broth micromethod assay; type: functional; how it was run: as §1
Pichia kluyveri = assay: Antifungal activity against Pichia kluyveri ITEM 1649 at 15 ug/disk by paper disk method; type: functional; how it was run: as §2
Cryptococcus neoformans [19] = assay: Antifungal activity against Cryptococcus neoformans 14 after 24 hrs by broth micromethod assay; type: functional; how it was run: as §1
Candida albicans = assay: Antifungal activity against Candida albicans Y01009 after 24 hrs by broth micromethod assay; type: functional; how it was run: as §1
Priestia megaterium = assay: Antimicrobial activity against Bacillus megaterium at 30 ug/disk by agar diffusion method; type: functional, organism-based
Fusarium incarnatum = assay: Antifungal activity against Fusarium semitectum ITEM 393 at 15 ug/disk by paper disk method; type: functional; conditions: read-out: IZ; how it was run: as §3
Alternaria citri = assay: Antifungal activity against Alternaria citri ITEM 466 at 15 ug/disk by paper disk method; type: functional; conditions: read-out: IZ; how it was run: as §4

Row | Structure (SMILES) | Activity (Solanum lycopersicum [1]) | Activity (Cryptococcus neoformans [2]) [µg/mL] | zone of inhibition at 15 µg/disc (Starmera dryadoides) [mm] | zone of inhibition at 15 µg/disc (Ascochyta rabiei) [mm] | zone of inhibition at 15 µg/disc [3] [mm] | Activity (Aspergillus flavus [4]) [µg/mL] | zone of inhibition at 15 µg/disc (Alternaria alternata [5]) [mm] | zone of inhibition at 15 µg/disc [6] [mm] | zone of inhibition at 15 µg/disc (Alternaria alternata [7]) [mm] | zone of inhibition at 15 µg/disc (Alternaria alternata [8]) [mm] | zone of inhibition at 15 µg/disc (Penicillium verrucosum) [mm] | zone of inhibition at 15 µg/disc (Alternaria alternata [9]) [mm] | zone of inhibition at 15 µg/disc (Fusarium oxysporum) [mm] | Activity (Aspergillus flavus [10]) [µg/mL] | zone of inhibition at 15 µg/disc (Kluyveromyces lactis) [mm] | zone of inhibition at 15 µg/disc (Wickerhamomyces anomalus) [mm] | zone of inhibition at 15 µg/disc (Kluyveromyces marxianus [11]) [mm] | Activity (Aspergillus fumigatus [12]) [µg/mL] | Activity (Kluyveromyces marxianus [13]) [µg/mL] | zone of inhibition at 15 µg/disc (Saccharomyces cerevisiae) [mm] | other results
1 | CCCCCCC(C)C/C(C)=C\C(C)/C=C(C)/C=C/C(O)C(C)(C)c1cc(O)c([C@@H]2O[C@@H](CO)C[C@@H](O)[C@@H]2O)c(=O)o1 (stereo partly specified) [DEXOYFUSAPYRONE] | Active | 3.12 | 0 | 12 | 4 | 1.56 | 11 | 16.2 | 10.8 | 11.7 | 11 | 10.5 | 0 | 1.56 | 0 | 0 | 0 | 3.12 | >50 | 0 | zone of inhibition at 15 µg/disc [14]: 10.5 mm; Activity (Aspergillus niger): 1.56 µg/mL; zone of inhibition at 15 µg/disc (Rhodotorula mucilaginosa): 0 mm; zone of inhibition at 15 µg/disc (Fusarium verticillioides): 0 mm; Activity (Cicer arietinum): Active; Activity (Aspergillus fumigatus [15]): 3.12 µg/mL; zone of inhibition at 15 µg/disc (Botrytis cinerea): 13.5 mm; Activity (Cryptococcus neoformans [16]): 6.25 µg/mL; zone of inhibition at 15 µg/disc (Fusarium graminearum): 10.8 mm; Activity (Solanum lycopersicum [17]): Active; zone of inhibition at 15 µg/disc (Aspergillus parasiticus): 12.7 mm; Activity (Cryptococcus neoformans [18]): 6.25 µg/mL; Activity (Pichia kluyveri): 0 mm; Activity (Cryptococcus neoformans [19]): 3.12 µg/mL; Activity (Candida albicans): >50 µg/mL; Activity (Priestia megaterium): inactive; zone of inhibition at 15 µg/disc (Fusarium incarnatum): 8 mm; zone of inhibition at 15 µg/disc (Alternaria citri): 9.2 mm
2 | CCCCCCC(C)C/C(C)=C\C(/C=C(C)/C=C/C(O)C(C)(C)c1cc(O)c([C@@H]2O[C@@H](CO)C[C@@H](O)[C@@H]2O)c(=O)o1)CO (stereo partly specified) [FUSAPYRONE] | Active | 3.12 | 0 | 35.8 | 30 | 1.56 | 18 | 28.7 | 18.8 | 20.3 | 29.7 | 18.7 | 28.3 | 1.56 | 0 | 0 | 0 | 1.56 | 0.78 | 0 | zone of inhibition at 15 µg/disc [14]: 30 mm; Activity (Aspergillus niger): 1.56 µg/mL; zone of inhibition at 15 µg/disc (Rhodotorula mucilaginosa): 0 mm; zone of inhibition at 15 µg/disc (Fusarium verticillioides): 20.1 mm; Activity (Cicer arietinum): Active; Activity (Aspergillus fumigatus [15]): 1.56 µg/mL; zone of inhibition at 15 µg/disc (Botrytis cinerea): 29.3 mm; Activity (Cryptococcus neoformans [16]): 6.25 µg/mL; zone of inhibition at 15 µg/disc (Fusarium graminearum): 26.5 mm; Activity (Solanum lycopersicum [17]): Active; zone of inhibition at 15 µg/disc (Aspergillus parasiticus): 27.5 mm; Activity (Cryptococcus neoformans [18]): 6.25 µg/mL; Activity (Pichia kluyveri): 0 mm; Activity (Cryptococcus neoformans [19]): 3.12 µg/mL; Activity (Candida albicans): >50 µg/mL; Activity (Priestia megaterium): inactive; zone of inhibition at 15 µg/disc (Fusarium incarnatum): 28.7 mm; zone of inhibition at 15 µg/disc (Alternaria citri): 18 mm
